HKDC1 inhibitor: inhibitors of human hexokinase HKDC1 | inhibition, % at 20 µM | Q2TB90 | hit rate 0.16% among 340,000 | recombinant HKDC1, G6PDH/diaphorase resazurin coupled fluorescence;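 active = inhibition above about 35% when tested at 20 µM, limit read from the data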
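Test system: Recombinant HKDC1 (HK5) hexokinase enzyme, produced in-house | Input: HKDC1 at 5 µg/mL | Buffer or medium: Tris pH 8.0 buffer with MgCl2, Tween-20, BSA, BME | Schedule: 90 min reaction incubation at room temperature, dark | Technique: Resazurin-to-resorufin fluorescence via G6PDH and diaphorase coupling, 525/613 nm | Controls: DMSO wells with and without enzyme mix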
Dynein transport: dynein cargo transport inhibition; 3617.4 mouse cells, GR-EGFP nuclear translocation imaging; test concentration mostly 20 µM; stimulated with dexamethasone, 1 µM; stronger effect = lower value; z-score, hits read low; hit rate 0.47% among 220,000; AID 1381;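 active = plate z-score of nuclear minus cytoplasmic receptor signal below a set negative limit, without overly bright fluorescence or cell loss, cut at about -3.5 in these data, passing the limit was not always enough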;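 also: z-score of nuclear minus cytoplasmic ring GR-EGFP intensity difference per well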
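Buffer or medium: tet-free, stripped-serum medium; Also added: dexamethasone, 1.0 µM final; Technique: high-content fluorescence imaging after fixation; Times: 48 h induction, 1 h compound, 30 min dex at 37 °C; Read-out: per-cell GR-EGFP intensity, nucleus versus surrounding cytoplasmic ring, well-averaged.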
Tb hexokinase: blocks Trypanosoma brucei hexokinase 1 activity | recombinant TbHK1, G6PDH-coupled NADH A340 | hit rate 0.11% among 220,000 | AID 1430 | inhibition, % at 10 µM;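 active = inhibition of 50% or more in the single-dose primary screen; inactive = inhibition below 50%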
Autophagy mod: alters autophagy in cells; MEF GFP-LC3 puncta imaging; test concentration mostly 10 µM; calls only at 10 µM (by protocol); hit rate 0.98% among 190,000; AID 463193;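 active = percentage of spot-positive cells more than 3 SD above its plate mean, without a fluorescence outlier flag or 80% toxicity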
HSV replic up: increases HSV replication in cells; HSV replication augmentation in cells, fold increase; maximum fold increase; hit rate 0.005% among 220,000; AID 1956; in the data active = maximum fold increase above about 1.5; tested in PC3 cells
PERK inh: blocks human PERK kinase | inhibition, % at 5.6 µM | CHO PERK-DD fusion, SEAP luminescence translation reporter | hit rate 0.17% among 220,000 | Q9NZJ5 | AID 1416;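 active = inhibition above the mean inhibition of all tested compounds plus 3 SD, set separately per screening campaign, cut at about 2.9% in these data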;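 also: PERK kinase domain activated by AP20187 dimerizer at 100 nM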
Target sequence (Q9NZJ5 whole entry, looked up, the tested form may be a part): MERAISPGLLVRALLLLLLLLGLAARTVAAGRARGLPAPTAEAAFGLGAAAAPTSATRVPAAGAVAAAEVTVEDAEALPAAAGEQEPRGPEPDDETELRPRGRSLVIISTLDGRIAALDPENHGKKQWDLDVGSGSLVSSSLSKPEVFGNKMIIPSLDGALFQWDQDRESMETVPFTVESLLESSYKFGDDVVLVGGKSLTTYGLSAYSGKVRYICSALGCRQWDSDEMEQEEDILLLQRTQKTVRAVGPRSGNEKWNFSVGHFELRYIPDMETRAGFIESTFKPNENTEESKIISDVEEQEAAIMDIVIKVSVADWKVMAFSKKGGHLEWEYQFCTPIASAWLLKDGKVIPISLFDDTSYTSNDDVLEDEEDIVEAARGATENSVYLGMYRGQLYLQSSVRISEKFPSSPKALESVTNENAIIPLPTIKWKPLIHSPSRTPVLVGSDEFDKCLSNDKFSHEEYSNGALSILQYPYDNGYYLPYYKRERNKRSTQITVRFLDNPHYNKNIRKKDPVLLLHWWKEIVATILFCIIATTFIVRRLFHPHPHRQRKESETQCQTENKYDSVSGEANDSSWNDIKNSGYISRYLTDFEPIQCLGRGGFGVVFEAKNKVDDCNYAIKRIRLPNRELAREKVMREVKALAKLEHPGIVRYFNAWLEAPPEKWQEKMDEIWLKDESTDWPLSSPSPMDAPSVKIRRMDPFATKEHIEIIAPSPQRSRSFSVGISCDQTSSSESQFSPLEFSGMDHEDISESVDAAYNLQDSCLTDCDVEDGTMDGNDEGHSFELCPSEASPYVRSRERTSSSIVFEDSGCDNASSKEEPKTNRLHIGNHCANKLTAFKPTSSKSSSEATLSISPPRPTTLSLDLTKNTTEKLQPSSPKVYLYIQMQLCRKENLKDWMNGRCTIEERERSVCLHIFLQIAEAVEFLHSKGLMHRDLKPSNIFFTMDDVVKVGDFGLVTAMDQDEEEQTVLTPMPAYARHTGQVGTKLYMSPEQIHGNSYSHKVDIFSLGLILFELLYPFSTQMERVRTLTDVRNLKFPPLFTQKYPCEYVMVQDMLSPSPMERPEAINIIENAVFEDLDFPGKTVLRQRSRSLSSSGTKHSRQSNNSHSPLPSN
Numbers stand for hits; – = inactive; · = no result given; + = active, no number. In the library only some 1.2% were active in any assay of this set; here they are far more common.

SMILES	HKDC1 inhibitor	Dynein transport	Tb hexokinase	Autophagy mod	HSV replic up	PERK inh
Cc1ccc(CNCC(O)(c2ccccc2)c2ccc(Cl)cc2)cc1 (configuration not stated)	–	–	–	+	–	–
CN(CC(=O)Nc1ccc(F)cc1)C(=O)COC(=O)/C=C/c1ccccc1[N+](=O)[O-]	–	·	·	·	·	·
Cc1cccc(C)c1NC(=O)COC(=O)c1cccnc1	–	–	–	+	–	–
CCCCN(CCCC)c1nc2ccccc2nc1C(C#N)C(=O)NCCCOC (configuration not stated)	–	–	–	+	–	–
CCOC(=O)C1CCCN(c2cc(=O)n(-c3ccccc3Cl)c(=O)[nH]2)C1 (configuration not stated)	–	–	–	–	–	3.3
COc1ccc2c(c1)c(=O)oc1cc(O)ccc12	–	–	–	–	–	3.4
CCC(=O)Nc1nonc1-c1nc2ccccc2n1Cc1cccc2ccccc12	–	–	–	+	–	–
COC(=O)c1ccccc1NC(=O)CNc1ccc(F)c(S(=O)(=O)N2CCOCC2)c1	–	·	·	·	·	·
CC(C)Oc1ccc(S(=O)(=O)N2CCOCC2)cc1NC(=O)C1=COCCO1	–	·	·	·	·	·
CC(C)(C)OC(=O)N(CCc1ccccc1)Cc1cccc(OCc2cccc(NC(=O)c3ccccc3)c2)c1	–	·	·	·	·	·
COC(=O)c1ccc(NC(=O)CSC2=Nc3ccccc3C3CC=NN23)cc1 (configuration not stated)	–	–	–	–	–	–
O=C(COC(=O)c1ccc(NC(=O)C2CC=CCC2C(=O)O)cc1)c1ccccc1 (configuration not stated)	–	·	·	·	·	·
COc1ccc2c(c1)c(C(C)=O)c(C)n2CCc1ccccc1	–	·	·	·	·	·
CCOC(=O)CSc1cccc2cccnc12	–	–	–	+	–	–
N=c1c2c(-c3ccccc3)c(-c3ccccc3)n(Cc3ccco3)c2ncn1Cc1ccco1	–	–	–	+	–	–
CCOC(=O)N1CCN(c2c(N3CCN(c4cccc(C)c4C)CC3)c(=O)c2=O)CC1	–	–	–	+	–	–
O=C1c2ccccc2C(=O)N1OS(=O)(=O)c1ccc(F)cc1	–	·	·	·	·	·
Cc1ccc[n+](CC(=O)Nc2cc(C(F)(F)F)ccc2Cl)c1	–	·	–	–	–	–
NC1=NC(=O)C(=Cc2ccccc2)S1	–	·	·	·	·	·
CC(C)(C)C1=CC=C(C(C)(C)C)C(=O)C1=O	·	-3.7	–	·	–	–
O=C1/C(=C\c2ccco2)SC(=S)N1Cc1ccccc1	–	–	–	–	–	–
C/C(=N\NC(=O)c1cc(C(C)C)[nH]n1)c1ccco1	–	–	–	+	–	–
CSCC[C@H](NC(=O)c1ccc(OCC2CCCO2)cc1)c1nc2ccccc2[nH]1 (some centres not stated)	–	·	·	·	·	·
O=C1C(CN2CCCC2)CCCC1CN1CCCC1 (configuration not stated)	–	·	·	·	·	·
S=C(Nc1ccccc1)Nc1nc2ccccc2n1CCOc1ccccc1	–	–	–	–	–	–
SMILES	HKDC1 inhibitor	Dynein transport	Tb hexokinase	Autophagy mod	HSV replic up	PERK inh
Cc1ccc(S(=O)(=O)NCCC(=O)N2CCN(Cc3ccccc3)CC2)cc1	–	–	–	–	–	–
Cc1ccc(CNC(=O)c2ccc(F)c(S(=O)(=O)N3CCOCC3)c2)cc1	–	·	·	·	·	·
COc1ccc(CN(C)C(=O)c2ccncc2)c(OC)c1	–	·	·	·	·	·
CCN(CCNC(=O)C1CCN(Cc2nc(-c3ccc(Cl)cc3)oc2C)CC1)c1ccccc1	–	–	–	+	–	–
Cc1c(Cl)sn(-c2ccc(Cl)cc2)c1=O	–	-4.6	–	–	–	–
COc1cc(S(=O)(=O)NCCCN2CCOCC2)ccc1Cl	–	–	–	–	–	2.9
CCN(CC)CCCNc1oc(-c2cccc(Cl)c2)nc1C#N	–	–	–	+	–	–
CN(C)C=Nc1nonc1-c1ccccc1	–	–	–	·	–	–
CC(=O)Nc1ccc(S(=O)(=O)N2CCSc3ccccc32)cc1	–	·	·	·	·	·
CCn1c2ccccc2c2cc(CNCc3ccc(OC)cc3OC)ccc21	–	–	–	+	–	–
Cc1[nH]c(C)c(S(=O)(=O)NCc2ccc(F)cc2)c1C(=O)N1CCCCC1	–	·	·	·	·	·
c1ccc(CN2CCN(c3nc(N4CCOCC4)c4ccccc4n3)CC2)cc1	–	–	–	+	–	–
Cc1c(N=C2N=C(NC(=O)c3cccs3)c3ccccc32)c(=O)n(-c2ccccc2)n1C	–	–	–	+	·	–
O=[N+]([O-])c1ccccc1/C=N\Nc1nccs1	–	·	·	·	·	·
COc1ccc2cc(C)c3nnc(SCC(=O)Nc4nc(-c5ccccc5)cs4)n3c2c1	–	–	–	+	–	–
CC1CCC(C(C)C)C(OC(=O)Cn2c(-c3ccc(Cl)cc3)[n+](C)c3ccccc32)C1 (configuration not stated)	–	–	–	·	–	–
COC(=O)c1cc2n(n1)CCN(Cc1ccc(C)cc1)C2=O	–	–	–	–	–	–
CC1(C)Cc2c(c(N3CCCC3)nc3sc4c(N5CCNCC5)ncnc4c23)CO1	–	–	–	·	–	–
C=CCN1C(=O)/C(=C2/Sc3ccc(OC)cc3N2C)SC1=NCc1ccccc1	–	–	–	+	–	–
Cc1c(C=Nc2ccc(S(=O)(=O)N(C)C)cc2)c(O)[nH]c(=O)c1C#N	–	·	·	·	·	·
CC1CCN(c2ccc(NC(=O)c3ccc(Br)o3)cc2)CC1	–	·	·	·	·	·
COC(=O)CSc1nnc(-c2sc3ccccc3c2Cl)o1	–	–	–	–	–	–
COc1ccc(N/N=C(\C=N\O)C(=O)c2ccc(OC)cc2)cc1	–	–	–	+	–	–
CCCCCCCCCCCCOC(=O)C[N+](C)(C)C	–	–	–	·	–	3.2
COc1cccc2sc(Nc3nnc(-c4cccs4)o3)nc12	–	–	–	+	–	–
SMILES	HKDC1 inhibitor	Dynein transport	Tb hexokinase	Autophagy mod	HSV replic up	PERK inh
Cc1cccc(CSc2cccc3cccnc23)c1	–	–	–	+	–	–
O=C(NCCCN1CCN(c2ccccc2F)CC1)C1CCCN(S(=O)(=O)c2cnc[nH]2)C1 (configuration not stated)	–	–	–	+	·	–
Cc1ccc(CSCC(=O)N(C)CC(=O)Nc2ccc(Cl)c(Cl)c2)cc1	–	·	·	·	·	·
Cc1ccc(S(=O)(=O)NNC2CC(=O)N(c3ccc(Br)cc3)C2=O)cc1 (configuration not stated)	–	–	–	+	–	–
Cc1cccc(NC(=O)CSc2cccc3cccnc23)c1C	–	·	·	·	·	·
COc1ccc(-n2nc(C(=O)N(C)C)nc2-c2ccccc2)cc1	–	·	·	·	·	·
O=C(Nc1ccc2nc(-c3ccco3)c(-c3ccco3)nc2c1)N1CCCCCC1	45	–	–	–	–	–
FC(F)(F)c1ccc2c(c1)N1CCCC1CN2 (configuration not stated)	–	–	–	+	·	–
Cc1cc(C)c2c(c1)N[C@H](c1cccs1)[C@@H]1CCO[C@H]21	–	–	–	·	–	–
O=C1/C(=C/C=C/c2ccco2)SC(=S)N1NS(=O)(=O)c1ccccc1	–	–	67	·	–	–
COc1ccc(S(=O)(=O)N(CC(=O)N2CCCCCC2)c2ccccc2OC)cc1	–	·	·	·	·	·
N#C/C(=C\c1cccnc1)c1nc2c(s1)CCCC2	–	–	–	–	–	–
